Measurements from ChEMBL document CHEMBL1158040, “Biological activities and 3D QSAR studies of a series of Delisea pulchra (cf. fimbriata) derived natural products” (J Nat Prod, 2006).
In brackets after ≈: the same amount, converted by molar mass. Activity calls are given as the source filed them. The rule behind the calls is not given here.

Assays:
Micrococcus luteus [1] = assay: Antimicrobial activity against Micrococcus luteus at 5 ug; format: functional, organism-based
How it was run: (§1)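 Direct bioautography: each compound is spotted onto TLC plates and the solvent evaporated. The test organism is then grown directly on the plate. Growth inhibition is scored at the spot as active (+) or very active (++). Where a number is given, it is the radius in mm of the inhibition zone around the spot.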

Escherichia coli [2] = assay: Antimicrobial activity against Escherichia coli at 5 ug; format: functional, organism-based; how it was run: as §1
Penicillium oxalicum [3] = assay: Antimicrobial activity against Penicillium oxalicum at 5 ug; format: functional; conditions: for zone of inhibition at 5 µg/disc: read-out: IZ; how it was run: as §1
Penicillium oxalicum [4] = assay: Antimicrobial activity against Penicillium oxalicum at 0.1 ug; format: functional; conditions: for zone of inhibition at 0.1 µg/disc: read-out: IZ; how it was run: as §1
Penicillium oxalicum [5] = assay: Antimicrobial activity against Penicillium oxalicum at 10 ug; format: functional; conditions: for zone of inhibition at 10 µg/disc: read-out: IZ; how it was run: as §1
Penicillium oxalicum [6] = assay: Antimicrobial activity against Penicillium oxalicum at 1 ug; format: functional; conditions: for zone of inhibition at 1 µg/disc: read-out: IZ; how it was run: as §1
Bacillus subtilis [7] = assay: Antimicrobial activity against Bacillus subtilis at 5 ug; format: functional, organism-based; how it was run: as §1
Penicillium oxalicum [8] = assay: Antimicrobial activity against Penicillium oxalicum at 0.01 ug; format: functional; how it was run: as §1
LNCaP = assay: Cytotoxicity against human LNCAP cells; format: functional; conditions: read-out: ED50 (the source's name)
KB [9] = assay: Cytotoxicity against vinblastine-resistant human KB cells; format: functional; conditions: read-out: ED50 (the source's name)
How it was run: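 The vinblastine-resistant KB-V1 line was tested both with and without added vinblastine in the cultured tumour-cell cytotoxicity panel. Results are reported as ED50.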

KB [10] = assay: Cytotoxicity against vinblastine-sensitive human KB cells; format: functional; conditions: read-out: ED50 (the source's name)
Micrococcus luteus [11] = assay: Antimicrobial activity against Micrococcus luteus at 0.1 ug; format: functional, organism-based; how it was run: as §1
Lu1 = assay: Cytotoxicity against human Lu1 cells; format: functional; conditions: read-out: ED50 (the source's name)
Micrococcus luteus [12] = assay: Antimicrobial activity against Micrococcus luteus at 1 ug; format: functional, organism-based; how it was run: as §1
Bacillus subtilis [13] = assay: Antimicrobial activity against Bacillus subtilis at 0.1 ug; format: functional, organism-based; how it was run: as §1
Escherichia coli [14] = assay: Antimicrobial activity against Escherichia coli at 1 ug; format: functional, organism-based; how it was run: as §1
KB [15] = assay: Cytotoxicity against human KB cells; format: functional; conditions: read-out: ED50 (the source's name)
Bacillus subtilis [16] = assay: Antimicrobial activity against Bacillus subtilis at 1 ug; format: functional, organism-based; how it was run: as §1
Escherichia coli [17] = assay: Antimicrobial activity against Escherichia coli at 10 ug; format: functional, organism-based; how it was run: as §1
Plasmodium falciparum = assay: Antimalarial activity against chloroquine-sensitive Plasmodium falciparum D6 at 10 ug/ml; format: functional
Bacillus subtilis [18] = assay: Antimicrobial activity against Bacillus subtilis at 10 ug; format: functional, organism-based; how it was run: as §1
[19] = biological target: Human immunodeficiency virus type 1 reverse transcriptase (Human immunodeficiency virus 1) (UniProt Q72547); assay: Inhibition of HIV1 RT at 200 uM
How it was run: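 HIV-1 reverse transcriptase inhibition was measured in an ELISA-based system.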

ZR-75-1 = assay: Cytotoxicity against human ZR-75-1 cells; format: functional; conditions: read-out: ED50 (the source's name)
Micrococcus luteus [20] = assay: Antimicrobial activity against Micrococcus luteus at 10 ug; format: functional, organism-based; how it was run: as §1
[21] = Inhibition of TK assessed as residual activity at 200 ug/ml
How it was run: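 The enzyme was tyrosine kinase p56lck, with test compounds at 200 μg/mL. The read-out is the remaining enzyme activity.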

Escherichia coli [22] = assay: Antimicrobial activity against Escherichia coli at 0.1 ug; format: functional, organism-based; how it was run: as §1

Compound	Activity (Micrococcus luteus [1])	Activity (Escherichia coli [2])	zone of inhibition at 5 µg/disc (Penicillium oxalicum [3]) [mm]	zone of inhibition at 10 µg/disc (Penicillium oxalicum [5]) [mm]	zone of inhibition at 1 µg/disc (Penicillium oxalicum [6]) [mm]	Activity (Bacillus subtilis [7])	EC50 (LNCaP) [µg/mL]	EC50 (KB [9]) [µg/mL]	EC50 (KB [10]) [µg/mL]	Activity (Micrococcus luteus [11])	EC50 (Lu1) [µg/mL]	Activity (Micrococcus luteus [12])	Activity (Bacillus subtilis [13])	Activity (Escherichia coli [14])	EC50 (KB [15]) [µg/mL]	Activity (Bacillus subtilis [16])	Activity (Escherichia coli [17])	Activity (Bacillus subtilis [18])	Activity (Micrococcus luteus [20])	Activity (Escherichia coli [22])	also measured
CCC[C@@H](O)C1=C(Br)/C(=C\Br)OC1=O [HYDROXYFIMBROLIDE]	Active	Active	31	28	21	Active	< 0.1	1.1 (≈ 3.37 µM)	0.2 (≈ 0.614 µM)	inactive	0.6 (≈ 1.84 µM)	Active	Active	Active	0.5 (≈ 1.53 µM)	Active	Active	Active	Active		zone of inhibition at 0.1 µg/disc (Penicillium oxalicum [4]): 6 mm; Activity (Penicillium oxalicum [8]): inactive; Activity (Plasmodium falciparum): >50%; Activity [19]: inactive; EC50 (ZR-75-1): 0.3 µg/mL (≈ 0.92 µM)
CCC[C@@H](O)C1=C(Br)/C(=C\Cl)OC1=O																					Activity [21]: 1.6%
CCN(CC)CCCC(C)Nc1ccnc2cc(Cl)ccc12 (centres undefined) [CHLOROQUINE]															17.4 (≈ 54.4 µM)						
CCC[C@@H](O)C1=C(Br)[C@@](CI)(OC)OC1=O	Active	Active	16	14	10	Active				inactive		inactive	inactive	inactive		inactive	Active	Active	Active	inactive	Activity (Penicillium oxalicum [4]): inactive; Activity [21]: 77.2%
CCC[C@@H](O)C1=C(Br)[C@](CI)(OC)OC1=O	Active	Active	6	6	2	inactive	9.1 (≈ 22.5 µM)	> 20	> 20	inactive	> 20	inactive	inactive	inactive	> 20	inactive	Active	Active	Active	inactive	Activity (Penicillium oxalicum [4]): inactive; Activity [21]: 55.7%; Activity (Plasmodium falciparum): >50%; Activity [19]: inactive; EC50 (ZR-75-1): 6.4 µg/mL (≈ 15.8 µM)
CCC[C@@H](O)C1=C(Br)/C(=C\I)OC1=O																					Activity [21]: 5.8%
CCCCC1=C(Br)C(OC)(C(Br)Br)OC1=O (centres undefined)	Active	Active				inactive	6.6 (≈ 15.7 µM)	8 (≈ 19 µM)	10.5 (≈ 24.9 µM)	inactive	> 20	Active	inactive	Active	7.6 (≈ 18.1 µM)	inactive	Active	inactive	Active	inactive	Activity (Penicillium oxalicum [3]): inactive; Activity (Penicillium oxalicum [4]): inactive; Activity (Penicillium oxalicum [5]): inactive; Activity (Penicillium oxalicum [6]): inactive; Activity (Plasmodium falciparum): >50%; Activity [19]: inactive; EC50 (ZR-75-1): 6.7 µg/mL (≈ 15.9 µM)
CCC[C@@H](OC(C)=O)C1=C(Br)[C@@](C)(OC)OC1=O	Active	inactive	6	8	3	inactive	1.7 (≈ 5.29 µM)	2.8 (≈ 8.72 µM)	10.7 (≈ 33.3 µM)	inactive	> 20	Active	inactive	inactive	5.4 (≈ 16.8 µM)	inactive	inactive	inactive	Active	inactive	Activity (Penicillium oxalicum [4]): inactive; Activity (Plasmodium falciparum): >50%; Activity [19]: inactive; EC50 (ZR-75-1): 2.4 µg/mL (≈ 7.47 µM)
CCC[C@@H](OC(C)=O)C1=C(Br)[C@](C)(OC)OC1=O	Active	inactive	12	16	8	Active	3.6 (≈ 11.2 µM)	4.7 (≈ 14.6 µM)	5.6 (≈ 17.4 µM)	inactive	> 20	inactive	inactive	inactive	3.9 (≈ 12.1 µM)	inactive	inactive	Active	Active	inactive	Activity (Penicillium oxalicum [4]): inactive; Activity [21]: 86%; Activity (Plasmodium falciparum): >50%; Activity [19]: inactive; EC50 (ZR-75-1): 4 µg/mL (≈ 12.5 µM)
CCC[C@@H](OC(C)=O)C1=C(Br)/C(=C\Br)OC1=O [ACETOXYFIMBROLIDE]	Active	inactive	22	18	14	Active				Active		Active	inactive	inactive		Active	inactive	Active	Active	inactive	zone of inhibition at 0.1 µg/disc (Penicillium oxalicum [4]): 6 mm; Activity (Penicillium oxalicum [8]): inactive
